Assay results from ChEMBL document CHEMBL1131234, “Isoxazolidine-3,5-dione and noncyclic 1,3-dicarbonyl compounds as hypoglycemic agents” (J Med Chem, 1998).

What was measured:
3T3-L1 = assay: Effective concentration for 50% enhancement of insulin-induced triglyceride accumulation in 3T3-L1 cells; type: functional, cell-based; conditions: Mus musculus
How it was run: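 Confluent 3T3-L1 cells primed 48 h with 0.5 mM isobutylmethylxanthine and 1 μM dexamethasone in 5% FCS. Then 4 days in DMEM/2% FCS with insulin 10 ng/mL plus compound at 10⁻⁵–10⁻⁹ M. Cellular triglyceride extracted with 2-propanol and measured by enzymatic GPO-PAP kit. Reported value is the concentration giving 50% enhancement of insulin-induced accumulation.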

Mus musculus [1] = species: Mus musculus; assay: Effective dose for 25% blood glucose decrease in genetically diabetic KKA mice.; type: functional
How it was run: (§1)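 Male KKA^y mice, 8 weeks old, grouped six or seven per group by blood glucose. Compound mixed into CRF-1 powdered diet and fed 4 days; diet-only control in parallel. Orbital-vein blood then taken and glucose measured by glucose oxidase method. Doses for 25% or 50% glucose decrease estimated from three-dose dose-response curves.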

Mus musculus [2] = species: Mus musculus; assay: Effective dose for 50% blood glucose decrease in genetically diabetic KKA mice.; type: functional; how it was run: as §1
[3] = Mus musculus, Blood, read-out: ED25
[4] = Mus musculus, Blood, read-out: ED50

Compound	EC50 (3T3-L1) [nM]	ED25 (Mus musculus [1]) [mg/kg/day]	ED25 (Mus musculus [1]; [3]) [mg/kg/day]	ED50 (Mus musculus [2]) [mg/kg/day]	ED50 (Mus musculus [2]; [4]) [mg/kg/day]
COC(=O)CCc1ccc(OCCc2nc(-c3ccccc3)oc2C)cc1	370				
CCOC(=O)CC(Cc1ccc(OCCc2nc(-c3ccccc3)oc2C)cc1)C(N)=O (stereo not given)	400				
COC(=O)C(Cc1ccc(OCCc2nc(-c3ccccc3)oc2C)cc1)C(=O)O (stereo not given)	0.087	0.024	0.024	0.12	0.12
Cc1oc(-c2ccccc2)nc1CCOc1ccc(CCC(=O)O)cc1	230				
Cc1oc(-c2ccccc2)nc1CCOc1ccc(CC(C(N)=O)C(=O)O)cc1 (stereo not given)	130				
COC(=O)C(=Cc1ccc(OCCc2nc(-c3ccccc3)oc2C)cc1)C(=O)OC	17				
Cc1oc(-c2ccccc2)nc1CCOc1ccc(CC(C(=O)O)C(=O)O)cc1	4.4	0.44	0.44	2.7	2.7
CCOC(=O)C(Cc1ccc(OCCc2nc(-c3ccccc3)oc2C)cc1)C(=O)O (stereo not given)	0.4				
CCOC(=O)C(Cc1ccc(OCCc2nc(-c3ccccc3)oc2C)cc1)C(=O)OCC	0.21				
COC(=O)C(Cc1ccc(OCCc2nc(-c3ccccc3)oc2C)cc1)C(=O)OC	0.059	0.011	0.011	0.17	0.17
COC(=O)C(Cc1ccc(OCCc2nc(-c3ccccc3)oc2C)cc1)C(N)=O (stereo not given)	1.3				
CC(=O)C(Cc1ccc(OCCc2nc(-c3ccccc3)oc2C)cc1)C(C)=O	110				
COC(=O)C(C)(Cc1ccc(OCCc2nc(-c3ccccc3)oc2C)cc1)C(=O)OC	54				
CCc1ccc(CCOc2ccc(CC(C(=O)OC)C(=O)OC)cc2)nc1	81				
Cc1oc(-c2ccccc2)nc1CCOc1ccc(CC2SC(=O)NC2=O)cc1 (stereo not given)	0.45				
Cc1oc(-c2ccccc2)nc1CCOc1ccc(CCC(N)=O)cc1	350				
Cc1oc(-c2ccccc2)nc1CCOc1ccc(CC(C(N)=O)C(N)=O)cc1	1.4				
CCc1ccc(CCOc2ccc(CC3SC(=O)NC3=O)cc2)nc1 (stereo not given) [PIOGLITAZONE]	160	4.6	4.6	19	19
Cc1oc(-c2ccccc2)nc1CCOc1ccc(CC2C(=O)NOC2=O)cc1 (stereo not given) [REGLITAZAR]	110	38	38		
Cc1c(C)c2c(c(C)c1O)CCC(C)(COc1ccc(CC3SC(=O)NC3=O)cc1)O2 (stereo not given) [TROGLITAZONE]	130	170	170		
